From ChEMBL document CHEMBL1150569, “Three new furan derivatives and a new fatty acid from a Taiwanese marine sponge Plakortis simplex” (J Nat Prod, 2001)
Values after ≈ are worked out from the molar mass of the structure shown.

Legend:
[1] = Cytotoxicity against human COLO250 cells; format: functional, cell-based
Method in brief: (§1)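 In vitro cytotoxicity against human tumor cells: COLO-250 colon carcinoma cells and KB-16 nasopharyngeal carcinoma cells. Activity expressed as IC50 in µg/mL.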

[2] = Cytotoxicity against human KB16 cells; format: functional, cell-based; method in brief: as §1
[3] = Homo sapiens, KB16, read-out: IC50

| SMILES | IC50 [1] | IC50 ([2]; kb16) | IC50 [2, 3] [µg/mL] | IC50 ([1]; Homo sapiens, read-out: IC50) [µg/mL] |
| --- | --- | --- | --- | --- |
| CCCCCCCCCCCCCCCCc1ccc(CC(=O)OC)o1 [PLAKORSIN A] | Not Active | Not Active |  |  |
| CCCCCCCCCCCCCCCC[C@@]1(OC)C=C[C@@H](CC(=O)OC)OO1 [CHONDRILLIN] | Not Active |  | 0.74 (≈ 1.79 µM) |  |
| CCCCCCCCCCCCCCCC[C@@]1(OC)C=C[C@H](CC(=O)OC)OO1 | Not Active | Not Active |  |  |
| COC(=O)CCC(=O)CC(=O)OC | Not Active | Not Active |  |  |
| CCCCCCCCCCCCCCCCc1ccc(CC(=O)O)o1 [PLAKORSIN B] |  |  | 3.43 (≈ 9.78 µM) | 0.28 (≈ 0.799 µM) |
| COC(=O)C[C@@H]1C=CC(=O)O1 | Not Active | Not Active |  |  |
| CCCCCCCCCCCCCCCCC(=O)/C=C/C1OC1C(=O)O (stereo not drawn) [PLAKORTIC ACID] | Not Active | Not Active |  |  |
| CCCCC(CCC=O)CCCCCCCc1ccc(CC(=O)OC)o1 (stereo not drawn) [PLAKORSIN C] | Not Active | Not Active |  |  |
| COC(=O)/C=C\C=C/C(=O)O | Not Active | Not Active |  |  |
